Screening results from PubChem.
This is a sample that favours compounds with a hit; in the whole collection about 0.77% have one here.
hIAP inh: human IAP inhibitors, primary screen, biochemical, luminescence, uHTS | inhibition, % at 10 µM | 0.12% of 330,000 active | purified IAP, CDP-Star luminescence, 30 min;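 active = inhibition reaching a set limit with compound at 10 µM in the primary screen, cut at about 35% in these data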;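 note: plate controls were DMSO wells with enzyme for no effect and no-enzyme buffer wells for full effect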
Target sequence (P09923 whole entry, looked up): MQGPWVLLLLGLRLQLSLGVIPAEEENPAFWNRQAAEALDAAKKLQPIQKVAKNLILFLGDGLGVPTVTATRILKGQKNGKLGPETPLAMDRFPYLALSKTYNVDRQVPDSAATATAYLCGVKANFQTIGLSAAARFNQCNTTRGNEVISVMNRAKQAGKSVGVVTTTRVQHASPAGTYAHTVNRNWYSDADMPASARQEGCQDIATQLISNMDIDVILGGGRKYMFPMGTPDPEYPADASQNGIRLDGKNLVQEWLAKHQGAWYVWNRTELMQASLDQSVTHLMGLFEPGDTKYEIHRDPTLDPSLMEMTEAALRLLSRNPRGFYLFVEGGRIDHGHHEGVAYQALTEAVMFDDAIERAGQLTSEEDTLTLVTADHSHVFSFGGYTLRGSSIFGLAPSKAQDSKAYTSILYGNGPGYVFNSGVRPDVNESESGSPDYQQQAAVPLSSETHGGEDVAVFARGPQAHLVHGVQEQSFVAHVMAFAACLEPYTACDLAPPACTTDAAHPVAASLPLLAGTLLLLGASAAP
mIAP inh: inhibitors of mouse IAP, primary screen, biochemical, luminescence, uHTS | intestinal alkaline phosphatase [Mus musculus] | purified mouse IAP, CDP-Star luminescence, 30 min | inhibition, % at 10 µM | 0.2% of 330,000 active | AID 2806, 2010;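 active = inhibition of at least 40% at 10 µM in the primary screen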;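 note: plate controls were DMSO with enzyme for no effect and no enzyme wells for full effect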
bIAP act: bovine intestinal alkaline phosphatase activators, primary screen, biochemical, bovine IAP, CDP-star luminescence; alkaline phosphatase, intestinal [Bos taurus]; purified bovine IAP, 30 min; hits give high values; fold of DMSO-control signal, blank-subtracted; activation factor at 20 µM; 0.17% of 200,000 active; AID 1016, 2008;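 active = activation factor of 2 or more at 20 µM, a signal rise over negative controls twice the positive control's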
bIAP inhibitor: bovine intestinal alkaline phosphatase inhibitors, primary screen, selectivity assay for TNAP inhibitor project, biochemical, bovine IAP, CDP-star luminescence. purified bovine IAP, 30 min. inhibition, % at 20 µM. 190,000 tested, under 10 active;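 active = over 50% inhibition of intestinal alkaline phosphatase at 20 µM in the single-dose screen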
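Assay system – bovine IAP enzyme · Quantity – bovine IAP at 1/65,000,000 final dilution · Detection – CDP-star luminescence signal · Times – 30 min reaction at room temperature · Also added – CDP-star substrate at 30 µM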
hIAP act: human IAP activators, primary screen, biochemical, luminescence, uHTS | purified human IAP, CDP-Star luminescence, 30 min; hits give high values; 1 = vehicle-only enzyme, 0 = enzyme-free background | AID 2524, 2010 | Intestinal-type alkaline phosphatase (Homo sapiens), P09923 | 0.16% of 330,000 active | activation factor at 10 µM;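 active = activation factor of the enzyme at least 2-fold when tested at 20 µM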
mIAP act: activators of mouse IAP, primary screen, biochemical, luminescence, uHTS. activation factor at 10 µM. AID 2805, 2010. 0.24% of 330,000 active. intestinal alkaline phosphatase [Mus musculus]. muIAP, CDP-Star luminescence, 30 min; hits give high values; 1 = vehicle-only enzyme signal, 0 = enzyme-free wells;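 active = activation factor of at least 2 at 20 µM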
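Assay system: mouse IAP enzyme; Reagent: CDP-Star chemiluminescent phosphatase substrate; Compound: DMSO-dissolved test compounds; Incubation: 30 min, room temperature; Technique: luminescence from enzymatic CDP-Star hydrolysis; Controls: DMSO-only wells and no-enzyme negative control.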
hIAP act conf: human IAP activators, confirmation, biochemical, luminescence, single concentration, uHTS hits | 10% of 880 active | purified IAP, CDP-Star luminescence, 30 min; hits give low values | shares compounds with hIAP act | activation (%Activity, negative = activation), % at 8.3 µM;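 active = at least twofold enzyme activation in any of six single-dose repeats, which the averaged readout prints as negative percent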
* = called active by the depositor; . = not tested or not shown.

SMILES | hIAP inh | mIAP inh | bIAP act | bIAP inhibitor | hIAP act | mIAP act | hIAP act conf
COc1ccccc1CNS(=O)(=O)c1ccc(N2CCCC2)cc1Br | . | 1 | . | . | . | 0.99 | .
COc1cccc(CNC(=O)Cc2ccc(S(=O)(=O)N3CCOCC3)s2)c1 | 1 | 6 | . | . | 0.99 | 0.94 | .
CCN1CCC(CNCc2cn(-c3ccc(OC)cc3)nc2-c2ccccc2Cl)C1 (configuration not stated) | 7 | 1 | 1.2 | -20 | 0.93 | 0.99 | .
Cc1cc(C)nc(N/N=C/c2cn[nH]c2-c2ccc(F)cc2)n1 | -6 | -3 | . | . | 1.1 | 1 | .
COc1cccc(/C=N/NC(=O)c2cc(-c3cccn3C)n[nH]2)c1O | -145 | 36 | 1 | -2 | 2.4* | 0.64 | -1
COc1ccc(NC(=S)NC(=O)/C=C/c2ccco2)c(OC)c1 | 11 | 9 | . | . | 0.89 | 0.91 | .
CS(=O)(=O)c1ccc(C(=O)NNC(=O)c2cc(-c3ccccc3)n[nH]2)cc1 | 51* | 26 | . | . | 0.49 | 0.74 | 7
O=C(Nc1ccc(Cl)c(Cl)c1)Oc1ccc(NC(=O)c2ccco2)cc1 | -100 | -120 | 1 | 0 | 2* | 2.2* | -70
c1ccc(Nc2ccnc(Nc3ccccc3)n2)cc1 | -177 | -11 | . | . | 2.8* | 1.1 | -44*
CCOc1cc(/C=C2/SC(=S)N(Cc3ccccc3)C2=O)ccc1O | -10 | 28 | . | . | 1.1 | 0.72 | .
CN1CCC(N(C)C(=O)c2cc(-c3ccccc3Cl)nc3ccccc23)CC1 | 8 | 0 | . | . | 0.93 | 1 | .
C=CCn1c(O)c(N=Nc2ccccc2O)c2ccccc21 | -120 | 21 | . | . | 2.2* | 0.79 | 36
CC(NC(=O)CSc1ncccn1)c1ccccc1 (configuration not stated) | 67* | -5 | 0.9 | 7 | 0.33 | 1 | 0
COc1ccc(CN2CCC(n3nccc3NC(=O)CCc3ccccc3)CC2)c(C)c1C | -131 | -105 | . | . | 2.3* | 2.1* | 8
COc1ccc(F)cc1S(=O)(=O)n1nc(C)cc1C | 40* | 2 | . | . | 0.6 | 0.97 | -62
CCOC(=O)c1cccnc1SCC(=O)N(C)c1ccccc1 | 39* | 1 | 1 | 1 | 0.61 | 0.99 | -64
Cc1ccccc1C(=O)N1CCC(C(=O)Nc2cccc(F)c2)CC1 | -16 | -9 | 1.1 | -12 | 1.2 | 1.1 | .
Cc1cc(=O)n2[nH]c(C(=O)O)nc2n1 | -13 | 12 | 0.9 | 6 | 1.1 | 0.88 | .
COc1ccccc1C(=O)NNC(=O)c1csc(N2CCOCC2)n1 | -105 | 2 | . | . | 2* | 0.98 | 2
Cc1ccc(NC(=S)N2CCN(C(=O)C3CCCO3)CC2)cc1 (configuration not stated) | 1 | -2 | 1 | 5 | 0.99 | 1 | .
COc1cc(OC)c(OC)cc1/C=N/n1c(-c2n[nH]c3c2CCC3)n[nH]c1=S | -107 | -8 | . | . | 2.1* | 1.1 | -42
Cc1ccc(C(=O)N(NC2=NS(=O)(=O)c3ccccc32)S(=O)(=O)c2ccc(C)cc2)cc1 | -137 | -2 | 1 | 2 | 2.4* | 1 | -27
COCCNC(=S)N=Nc1c(O)[nH]c2ccc([N+](=O)[O-])cc12 | -141 | 18 | . | . | 2.4* | 0.82 | -40
CCCCc1ccc(NC(=O)CSc2nc3ncccc3[nH]2)cc1 | -115 | 18 | . | . | 2.1* | 0.82 | 25
O=C(N/N=C/c1ccc(Cl)cc1)Nc1ccccc1 | 0 | 0 | 1 | 0 | 1 | 1 | .
SMILES | hIAP inh | mIAP inh | bIAP act | bIAP inhibitor | hIAP act | mIAP act | hIAP act conf
Cc1ccc(C)c(/C=N/Nc2nc3ccccc3c(=O)n2O)c1 | -4 | 18 | . | . | 1 | 0.82 | .
Cc1ccc(NC(=O)CCC(=O)NNC(=S)Nc2ccc(F)cc2)c(C)c1 | -70 | 0 | . | . | 1.7 | 1 | .
Cc1cc(C)cc(CC(Cc2nc3ccccc3[nH]2)c2nc3ccccc3[nH]2)c1 (configuration not stated) | -112 | -38 | 5.2* | -422 | 2.1* | 1.4 | -323*
COc1ccc(/C=C(/C(=O)c2ccc(Cl)cc2Cl)n2cncn2)cc1 | -4 | 3 | 0.9 | 9 | 1 | 0.97 | .
COc1ccc(C(=O)NNC2=Nc3cccc4cccc2c34)cc1 | -34 | 25 | 1.2 | -19 | 1.3 | 0.75 | .
COC(=O)C[C@H](NC(=O)Cn1cnc2c(NCc3ccccc3)ncnc21)C(=O)OC | . | -1 | . | . | . | 1 | .
CCOc1ccc(C2Nc3ccc4ccccc4c3-c3c2c(=O)oc2ccccc32)cc1 (configuration not stated) | 1 | 2 | 1.7 | -70 | 0.99 | 0.98 | .
N#Cc1ccc(OCC(=O)NNC(=S)NC(=O)C2CC2)cc1 | -121 | 22 | . | . | 2.2* | 0.78 | 0
CCn1c(SCC(=O)Nc2ccccc2Br)nnc1-c1cnccn1 | 2 | 2 | . | . | 0.98 | 0.98 | .
O=S(=O)(Nc1ccon1)c1ccc(F)c(F)c1 | 15 | -12 | . | . | 0.85 | 1.1 | .
Cn1ccnc1SCc1ccc(Cl)cc1Cl | -119 | -8 | . | . | 2.2* | 1.1 | 19
COc1ccc(NC(=O)CN(C)S(=O)(=O)c2ccc3[nH]c(=O)oc3c2)cc1 | -5 | 14 | . | . | 1.1 | 0.85 | .
Cc1cc(NC(=O)c2ccc(N3C(=O)C4C5C=CC(C5)C4C3=O)cc2)no1 (configuration not stated) | -201 | 8 | 0.9 | 6 | 3* | 0.92 | -161*
CCOC(=O)C1CCN(C(=O)N2CCOCC2)CC1 | -100 | -9 | 0.9 | 7 | 2* | 1.1 | -8
Cc1ccc(CNC(=O)CS(=O)Cc2nc(-c3ccccc3F)oc2C)cc1 (configuration not stated) | -10 | 3 | . | . | 1.1 | 0.97 | .
CC(C)c1ccc(NC(=O)NC2(C(=O)NCc3cccnc3)CCCCC2)cc1 | -72 | -53 | . | . | 1.7 | 1.5 | .
Cc1nnc(NC(=O)C2CC(=O)N(c3ccc4c(c3)OCCO4)C2)s1 (configuration not stated) | -2 | -1 | . | . | 1 | 1 | .
COc1cccc(CN2CCC(n3nccc3NC(=O)CCCc3ccccc3)CC2)c1O | -63 | -38 | . | . | 1.6 | 1.4 | .
O=C(CCN1C(=O)/C(=C/c2ccccc2Cl)SC1=S)NNC(=O)c1ccccc1O | -108 | 27 | . | . | 2.1* | 0.73 | 62
O=[N+]([O-])c1ccccc1CNC1CCCc2ccccc21 (configuration not stated) | 1 | -8 | 0.9 | 6 | 0.99 | 1.1 | .
CCCCCCN1C=CC(=C/C=C(\C#N)C(=O)OCC)C=C1 | 44* | 36 | 0.6 | 42 | 0.56 | 0.64 | -27
CC(C)(C)c1cccc(C2(O)C(=O)c3ccccc3C2=O)c1O | 58* | 5 | . | . | 0.42 | 0.95 | 5
